Test results from ChEMBL document CHEMBL1221192, “Using substrate engineering to harness enzymatic promiscuity and expand biological catalysis” (Nat Chem Biol, 2006).

Experiments:
LACTOSE, ANHYDROUS [1] = experiment: (§1) Activity at Neisseria meningitidis lgtC by UV-VIS spectroscopy
How it was run: (§2)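 Continuous coupled assay: UDP release from LgtC-catalysed galactose transfer (UDP-Gal donor) coupled to NADH oxidation, followed at 340 nm (ε = 6.22 mM–1cm–1) in a temperature-controlled spectrophotometer. Initial rates were fitted directly to obtain kinetic parameters (kcat, Km, kcat/Km).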

[2] = substrate: O=C(OC[C@H]1O[C@@H](O)[C@@H](O)[C@@H](O)[C@@H]1O)c1ccccc1; experiment: as §1; how it was run: as §2
[3] = substrate: OC[C@H]1O[C@@H](O[C@H]2[C@H](O)[C@@H](O)[C@H](OCc3ccccc3)O[C@@H]2CO)[C@H](O)[C@@H](O)[C@@H]1O; experiment: as §1; how it was run: as §2
[4] = substrate: O[C@@H]1[C@@H](O)[C@H](OCc2ccccc2)OC[C@H]1O; experiment: as §1; how it was run: as §2
[5] = substrate: CCCCCCCCO[C@@H]1OC[C@@H](O)[C@H](O)[C@H]1O; experiment: (§3) Ratio of Kcat to Km for Neisseria meningitidis lgtC; how it was run: as §2
[6] = substrate: CCCCCCCCO[C@@H]1O[C@H](CO)[C@@H](O)[C@H](O)[C@H]1O; experiment: as §3; how it was run: as §2
[7] = substrate: CCCCCCCCO[C@@H]1O[C@H](CO)[C@H](O)[C@H](O)[C@H]1O; experiment: as §3; how it was run: as §2
LACTOSE, ANHYDROUS [8] = experiment: as §3; how it was run: as §2
[9] = substrate: O=C(OC[C@H]1O[C@@H](O)[C@@H](O)[C@@H](O)[C@@H]1O)c1ccccc1; experiment: as §3; how it was run: as §2
[10] = substrate: O=C(O[C@@H]1CO[C@@H](O)[C@H](O)[C@H]1O)c1ccccc1; experiment: as §3; how it was run: as §2
[11] = substrate: O=C[C@H](O)[C@@H](O)[C@@H](O)[C@H](O)CO; experiment: as §3; how it was run: as §2
[12] = substrate: O=C[C@H](O)[C@@H](O)[C@H](O)CO; experiment: as §3; how it was run: as §2
[13] = substrate: OC1OC[C@@H](O)[C@@H](O)[C@@H]1O; experiment: as §3; how it was run: as §2
[14] = substrate: OC[C@H]1OC(O)[C@@H](O)[C@@H](O)[C@@H]1O; experiment: as §3; how it was run: as §2
[15] = substrate: OC[C@H]1OC(O)[C@H](O)[C@@H](O)[C@@H]1O; experiment: as §3; how it was run: as §2
[16] = substrate: OC[C@H]1OC(O)[C@H](O)[C@H](O)[C@@H]1O; experiment: as §3; how it was run: as §2
[17] = substrate: OC[C@H]1O[C@@H](O[C@H]2[C@H](O)[C@@H](O)[C@H](OCc3ccccc3)O[C@@H]2CO)[C@H](O)[C@@H](O)[C@@H]1O; experiment: as §3; how it was run: as §2
[18] = substrate: O[C@@H]1[C@@H](O)[C@H](OCc2ccccc2)OC[C@H]1O; experiment: as §3; how it was run: as §2
[19] = substrate: O[C@@H]1[C@H](O)[C@@H](O)OC[C@H]1O; experiment: as §3; how it was run: as §2
[20] = substrate: O[C@H]1[C@H](O)[C@@H](O)[C@H](O)[C@@H](O)[C@H]1O; experiment: as §3; how it was run: as §2

B1: Alpha 1,4 galactosyltransferase (Neisseria meningitidis), Q8KHJ3 (protein)
chain: MDIVFAADDNYAAYLCVAAKSVEAAHPDTEIRFHVLDAGISEANRAAVAANLRGGGNIRFIDVNPEDFAGFPLNIRHISITTYARLKLGEYIADCDKVLYLDIDVLVRDSLKPLWDTDLGDNWLGACIDLFVERQNAYKQKIGMADGEYYFNAGVLLINLKKWRQHDIFKMACEWVEQYKDVMQYQDQDILNGLFKGGVCYANSRFNFMPTNDAFMANRFASRHTDPLYRDRTYTAMPVAVSHYCGPAKPWHRDCTAWGAERFTELAGSLTSVPEEWRGKLAVPHRVFPTKRMLQRWRRKLSARFLRKIY
With B1 the Km (LACTOSE, ANHYDROUS [1]) was 40 mM, the kcat (LACTOSE, ANHYDROUS [1]) was 160 s⁻¹ and the Km [2] was 30 mM. For the same protein, the kcat [2] was 2.5 s⁻¹, the Km [3] was 35 mM and the kcat [3] was 1 s⁻¹. The Km [4] was 15 mM, the kcat [4] was 10 s⁻¹ and the kcat/Km [5] was 367 M⁻¹ s⁻¹. For the same protein, the kcat/Km [6] was 23.3 M⁻¹ s⁻¹, the kcat/Km [7] was 63.3 M⁻¹ s⁻¹ and the kcat/Km (LACTOSE, ANHYDROUS [8]) was 4000 M⁻¹ s⁻¹. It also gave a kcat/Km [9] of 83.3 M⁻¹ s⁻¹, a kcat/Km [10] of 200 M⁻¹ s⁻¹ and a kcat/Km [11] of 5 M⁻¹ s⁻¹. It also gave a kcat/Km [12] of 30 M⁻¹ s⁻¹, a kcat/Km [13] of 1.67 M⁻¹ s⁻¹ and a kcat/Km [14] of 5 M⁻¹ s⁻¹. For the same protein, the kcat/Km [15] was 3.33 M⁻¹ s⁻¹, the kcat/Km [16] was 0.833 M⁻¹ s⁻¹ and the kcat/Km [17] was 28.3 M⁻¹ s⁻¹. For the same protein, the kcat/Km [18] was 667 M⁻¹ s⁻¹, the kcat/Km [19] was 5 M⁻¹ s⁻¹ and the kcat/Km [20] was 3.33 M⁻¹ s⁻¹.
